How the values were obtained:
Hamster = assay: concentration in plasma after dosing; details: dosed: 2,4-Dichlorophenoxyacetic acid, 2.0 mg/kg, oral, Male, Syrian Golden
Summary of the method: (§1)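 A PubMed search, classifier screening and manual review identified published in vivo toxicokinetic studies, which together with two structured collections supplied concentration-versus-time and amount-versus-time points. Points were mostly digitised from plot screenshots with WebPlotDigitizer, otherwise copied from tables. Dose, route, subject details and medium were hand-curated from each paper, and sampling and analytical methods are those of the sources, often unreported.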

Mouse [1] = assay: concentration in plasma after dosing; details: dosed: 2,4-Dichlorophenoxyacetic acid, 2.0 mg/kg, oral, Male, B6C3F1
Rat [2] = assay: concentration in plasma after dosing; details: dosed: 2-Hydroxy-4-methoxybenzophenone, 500 mg/kg, oral, Female, F344
Mouse [3] = assay: concentration in plasma after dosing; details: 0.25 h; dosed: 2-Hydroxy-4-methoxybenzophenone; 500 mg/kg; oral; Female; B6C3F1
Rat [4] = assay: concentration in plasma after dosing; details: 4 h; dosed: 2-Hydroxy-4-methoxybenzophenone; 500 mg/kg; oral; Male; F344
Rat [5] = assay: concentration in plasma after dosing; details: dosed: 2-Hydroxy-4-methoxybenzophenone, 500 mg/kg, oral, Female, F344; remark: listed apart in the source
Mouse [6] = assay: concentration in plasma after dosing; details: 0.25 h; dosed: 2-Hydroxy-4-methoxybenzophenone; 50 mg/kg; iv; Male; B6C3F1
Rat [7] = assay: concentration in plasma after dosing; details: dosed: 2-Hydroxy-4-methoxybenzophenone, 500 mg/kg, oral, Male, F344
Mouse [8] = assay: concentration in plasma after dosing; details: 2 h; dosed: 2-Hydroxy-4-methoxybenzophenone; 250 mg/kg; oral; Male; B6C3F1
Mouse [9] = assay: concentration in plasma after dosing; details: dosed: 2-Hydroxy-4-methoxybenzophenone, 100 mg/kg, oral, Female, B6C3F1
Rat [10] = assay: concentration in plasma after dosing; details: dosed: 2-Hydroxy-4-methoxybenzophenone, 100 mg/kg, oral, Male, F344
Rat [11] = assay: concentration in plasma after dosing; details: 0.25 h; dosed: 2-Hydroxy-4-methoxybenzophenone; 500 mg/kg; oral; Female; F344
Rat [12] = assay: concentration in plasma after dosing; details: dosed: Methyleugenol, 37 mg/kg, oral, Female, F344/N
Rat [13] = assay: concentration in plasma after dosing; details: dosed: Methyleugenol, 37 mg/kg, oral, Male, F344/N
Rat [14] = assay: concentration in plasma after dosing; details: 20 min; dosed: Methyleugenol; 37 mg/kg; oral; Female; F344/N
Rat [15] = assay: concentration in plasma after dosing; details: dosed: Methyleugenol, 37 mg/kg, oral, Male, F344/N; remark: listed apart in the source
Rat [16] = assay: concentration in liver after dosing; details: 96 h; dosed: Perfluorohexane-1-sulphonic acid – potassium salt; 16 mg/kg; oral; Female; Harlan Sprague Dawley
Rat [17] = assay: concentration in brain after dosing; details: 24 h; dosed: Perfluorohexane-1-sulphonic acid – potassium salt; 16 mg/kg; oral; Female; Harlan Sprague Dawley
Rat [18] = assay: concentration in brain after dosing; details: 12 h; dosed: Perfluorohexane-1-sulphonic acid – potassium salt; 16 mg/kg; oral; Female; Harlan Sprague Dawley
Rat [19] = assay: concentration in kidney after dosing; details: 192 h; dosed: Perfluorohexane-1-sulphonic acid – potassium salt; 16 mg/kg; oral; Female; F344
Rat [20] = assay: concentration in kidney after dosing; details: 3 h; dosed: Perfluorohexane-1-sulphonic acid – potassium salt; 16 mg/kg; oral; Female; F344
Rat [21] = assay: concentration in plasma after dosing; details: 9 h; dosed: Primidone; 130 mg/kg; oral; Male; F344
Rat [22] = assay: concentration in plasma after dosing; details: dosed: Pyridine, 5 mg/kg, oral, Male, F344
Rat [23] = assay: concentration in brain after dosing; details: 1.5 h; dosed: alpha-Thujone; 25 mg/kg; oral; Male; Harlan Sprague Dawley
Rat [24] = assay: concentration in brain after dosing; details: 1.5 h; dosed: alpha-Thujone; 25 mg/kg; oral; Male; Harlan Sprague Dawley; remark: listed apart in the source
Rat [25] = assay: concentration in brain after dosing; details: 2.5 h; dosed: 76231-76-0; 3.0 mg/kg; iv; Female; F344
Rat [26] = assay: concentration in plasma after dosing; details: 6 h; dosed: alpha-Thujone; 50 mg/kg; oral; Female; Harlan Sprague Dawley
Rat [27] = assay: concentration in plasma after dosing; details: 0.5 h; dosed: alpha-Thujone; 50 mg/kg; oral; Female; Harlan Sprague Dawley
Rat [28] = assay: concentration in plasma after dosing; details: 6 h; dosed: alpha-Thujone; 25 mg/kg; oral; Male; Harlan Sprague Dawley
Rat [29] = assay: concentration in plasma after dosing; details: 3 h; dosed: alpha-Thujone; 50 mg/kg; oral; Female; Harlan Sprague Dawley
Rat [30] = assay: concentration in plasma after dosing; details: 0.5 h; dosed: alpha-Thujone; 25 mg/kg; oral; Male; Harlan Sprague Dawley
human = assay: concentration in blood after dosing; details: dosed: trichloroethylene, 100 ppm, inhalation, duration: 6 hr, male
Summary of the method: as §1

O=C(O)COc1ccc(Cl)cc1Cl [2,4-Dichlorophenoxyacetic acid]
concentration in plasma [ng/mL]
Details | 0.25 h | 0.5 h | 2 h | 2.5 h | 2.5 min | 3 h | 5 min | 10 min
Hamster | – | – | – | 200 | – | – | 2770 | 10300
Mouse [1] | 3740 | 8570 | 2400 | – | 2790 | 929 | – | 4900

O=C(c1ccccc1)c1ccc(O)cc1O [2,4-Dihydroxybenzophenone]
Details | concentration in plasma [ng/mL]
Mouse [9], 0.25 h | 303
Mouse [9], 2 h | 34.9
Mouse [9], 2.5 min | 68
Mouse [9], 3 h | 30.3
Mouse [9], 10 min | 115
Rat [2], 0.5 h | 675
Rat [2], 12 h | 221
Rat [5], 0.5 h | 669
Rat [5], 12 h | 198
Rat [7], 0.5 h | 162
Rat [7], 12 h | 148
Rat [10], 0.5 h | 160
Rat [10], 5 h | 40

Details | concentration in plasma [ng/mL]
Mouse [3] | 5480
Mouse [6] | 1940
Mouse [8] | 266
Rat [4] | 124
Rat [11] | 781

C=CCc1ccc(OC)c(OC)c1 [Methyleugenol]
Details | concentration in plasma [ng/mL]
Rat [12], 4 h | 9.95
Rat [12], 5 min | 173
Rat [13], 0.5 h | 293
Rat [13], 3 h | 21.9
Rat [15], 5 h | 7.02
Rat [15], 20 min | 53.8

Details | concentration in plasma [ng/mL]
Rat [14] | 374

O=S(=O)([O-])C(F)(F)C(F)(F)C(F)(F)C(F)(F)C(F)(F)C(F)(F)F.[K+] [Perfluorohexane-1-sulphonic acid – potassium salt]
Details | concentration in brain [ng/g] | concentration in kidney [ng/g] | concentration in liver [ng/g]
Rat [16] | – | – | 6730
Rat [17] | 701 | – | –
Rat [18] | 1140 | – | –
Rat [19] | – | 15300 | –
Rat [20] | – | 18100 | –

CCC1(c2ccccc2)C(=O)NCNC1=O [Primidone]
Details | concentration in plasma [ng/mL]
Rat [21] | 10400

c1ccncc1 [Pyridine]
Rat [22]
Details | concentration in plasma [ng/mL]
1 h | 3160
8 h | 1170

CC(C)[C@]12CC(=O)[C@H](C)[C@H]1C2 [alpha-Thujone]
Details | concentration in brain [ng/g] | concentration in plasma [ng/mL]
Rat [23] | 592 | –
Rat [24] | 388 | –
Rat [25] | 15.2 | –
Rat [26] | – | 162
Rat [27] | – | 5000
Rat [28] | – | 68.6
Rat [29] | – | 244
Rat [30] | – | 176

OCC(Cl)(Cl)Cl [trichloroethanol]
human
Details | concentration in blood [ng/mL]
0 h | 4780
18 h | 1170
24 h | 3430
42 h | 2780
48 h | 6470
66 h | 5220
72 h | 10800
90 h | 7860

— EPA's CvTdb concentration-time database
